Experimental data reported in paper PMC3514448 (ACS chemical biology, 2012).
≈ marks a conversion by molar mass, not a printed value. Where two headings read alike, the source gives them in different places.

How the values were obtained:
[1] = target: T1, BsFtsZ (Bacillus subtilis, UniProt P17865); test: Enzyme-coupled GTPase assay, BsFtsZ; format: biochemical; details: for Inhibition of BsFtsZ GTPase activity: absence of Triton X-100; for Inhibition of BsFtsZ GTPase activity with detergent: 0.01% Triton X-100; for Inhibition of BsFtsZ GTPase activity at increasing FtsZ concentrations: increasing protein concentration
T1 sequence (P17865 whole entry): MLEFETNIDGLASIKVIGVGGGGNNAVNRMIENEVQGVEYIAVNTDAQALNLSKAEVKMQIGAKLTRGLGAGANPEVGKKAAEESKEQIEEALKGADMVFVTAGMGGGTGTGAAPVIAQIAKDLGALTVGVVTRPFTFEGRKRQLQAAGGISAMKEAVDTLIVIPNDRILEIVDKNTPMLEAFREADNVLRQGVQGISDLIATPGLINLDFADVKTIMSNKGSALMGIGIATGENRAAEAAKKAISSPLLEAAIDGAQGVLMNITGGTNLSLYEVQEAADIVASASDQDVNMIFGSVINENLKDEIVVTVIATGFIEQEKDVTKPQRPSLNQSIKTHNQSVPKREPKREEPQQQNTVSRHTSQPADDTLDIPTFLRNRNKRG

[2] = target: EcFtsZ (Escherichia coli, UniProt P0A9A6); format: biochemical; details: for Inhibition of EcFtsZ GTPase activity with detergent: 0.01% Triton X-100; for Inhibition of EcFtsZ GTPase activity at increasing FtsZ concentrations: increasing protein concentration
EcFtsZ, sequence (P0A9A6 whole entry): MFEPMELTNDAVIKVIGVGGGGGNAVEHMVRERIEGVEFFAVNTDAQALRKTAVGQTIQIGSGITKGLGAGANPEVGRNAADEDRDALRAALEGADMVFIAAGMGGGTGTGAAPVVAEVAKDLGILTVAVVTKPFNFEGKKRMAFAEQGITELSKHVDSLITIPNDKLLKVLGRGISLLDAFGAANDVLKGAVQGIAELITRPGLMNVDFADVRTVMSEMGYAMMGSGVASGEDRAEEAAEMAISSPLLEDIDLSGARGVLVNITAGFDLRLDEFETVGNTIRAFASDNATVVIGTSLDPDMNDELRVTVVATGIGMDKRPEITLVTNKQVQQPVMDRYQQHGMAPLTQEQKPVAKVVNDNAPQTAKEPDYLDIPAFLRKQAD

[3] = test system: FtsZ; details: cited from earlier work
[4] = test system: tubulin; details: berberine even at high concentration (100 μM); cited from earlier work
[5] = target: T2, Dnm1 (Saccharomyces cerevisiae, UniProt P54861); test: GTPase activity of the eukaryotic GTPase Dnm1; format: biochemical
T2 sequence (P54861 1-757): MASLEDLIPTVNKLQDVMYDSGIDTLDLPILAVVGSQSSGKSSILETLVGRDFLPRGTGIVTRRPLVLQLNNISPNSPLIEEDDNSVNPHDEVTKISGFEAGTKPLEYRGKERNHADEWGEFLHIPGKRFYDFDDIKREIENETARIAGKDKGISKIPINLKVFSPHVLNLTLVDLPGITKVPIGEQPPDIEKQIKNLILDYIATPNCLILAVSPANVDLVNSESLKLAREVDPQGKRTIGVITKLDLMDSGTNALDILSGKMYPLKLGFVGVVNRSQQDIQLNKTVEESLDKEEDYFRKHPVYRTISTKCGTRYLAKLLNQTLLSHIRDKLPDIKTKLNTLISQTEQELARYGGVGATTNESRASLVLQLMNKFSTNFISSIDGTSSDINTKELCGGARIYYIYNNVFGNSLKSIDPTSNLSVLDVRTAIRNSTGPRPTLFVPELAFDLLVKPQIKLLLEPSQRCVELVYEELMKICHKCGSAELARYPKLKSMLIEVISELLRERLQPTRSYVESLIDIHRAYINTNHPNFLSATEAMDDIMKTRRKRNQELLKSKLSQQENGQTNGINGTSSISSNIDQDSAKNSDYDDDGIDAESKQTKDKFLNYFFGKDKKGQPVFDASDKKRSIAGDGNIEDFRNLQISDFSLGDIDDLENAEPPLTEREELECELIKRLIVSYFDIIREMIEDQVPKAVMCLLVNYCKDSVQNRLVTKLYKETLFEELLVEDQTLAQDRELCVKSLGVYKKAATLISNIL

[6] = test system: B. subtilis strain 168; test: Antimicrobial activity; format: cell-based, Bacillus subtilis
[7] = target: SaFtsZ (Staphylococcus aureus, UniProt P0A031); test: GTPase assay, SaFtsZ; format: biochemical
SaFtsZ, sequence (P0A031 whole entry): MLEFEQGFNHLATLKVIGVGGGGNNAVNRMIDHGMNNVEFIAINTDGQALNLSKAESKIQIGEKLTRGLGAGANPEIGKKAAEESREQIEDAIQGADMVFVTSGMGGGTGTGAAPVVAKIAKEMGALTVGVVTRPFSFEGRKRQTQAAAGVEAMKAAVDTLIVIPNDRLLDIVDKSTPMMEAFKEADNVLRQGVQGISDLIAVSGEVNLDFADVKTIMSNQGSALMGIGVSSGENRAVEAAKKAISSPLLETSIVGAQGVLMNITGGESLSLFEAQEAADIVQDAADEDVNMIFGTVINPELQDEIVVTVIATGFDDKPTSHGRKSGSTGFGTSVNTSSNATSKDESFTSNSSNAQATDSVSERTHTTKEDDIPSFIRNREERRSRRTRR
Outline: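 Recombinant S. aureus FtsZ (pET11a, E. coli C41(DE3), IPTG 30 °C 5 h) purified by ammonium sulfate and anion exchange; BCA concentration divided by 0.75. 10 μM FtsZ with inhibitor in DMSO, pH 6.5 MES/Mg(OAc)2/KOAc, preincubated 5 min, then GTP added. Coupled: PK/LDH, PEP, NADH, A340 over time at ~25 °C. Malachite green: 30 °C, EDTA-quenched time points, A630 against phosphate standards.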

[8] = target: T1, BsFtsZ; test: Malachite green GTPase assay, BsFtsZ; format: biochemical; details: concentrations up to 100 μM
[9] = test system: FtsZ; test: Malachite green GTPase assay under approximate Merck viriditoxin conditions; format: biochemical; details: up to 128 μM; 50 mM Tris, 34 mM KCl, 0.75 mM Mg(OAc)2, 2.5 mM CaCl2, 50 μg/mL DEAE-Dextran, 37 °C
[10] = Chemical stability on storage; format: physicochemical; details: degrades if not stored free of solvent and at low temperature
[11] = standard conditions, up to 200 μM

## Oc1ccc(Cl)cc1Cc1cc(Cl)cc(Cc2cc(Cl)ccc2O)c1O [zantrin Z1]
[1]
  Inhibition of BsFtsZ GTPase activity: exhibited the published activity
[2]; absence of Triton X-100
  Inhibition of EcFtsZ GTPase activity: exhibited the published activity

## O=C1C[C@@H](c2ccccc2)Oc2c(Cc3ccccc3O)c(O)c(Cc3ccccc3O)c(O)c21 [Dichamanetin]
[3]
  Reported activity (FtsZ inhibition): 12.5 µM

## COc1ccc2cc3[n+](cc2c1OC)CCc1cc2c(cc1-3)OCO2 [berberine]
[4]
  Inhibition of tubulin assembly: does not do so

## CC(C)c1c(O)ccc2c1CC[C@H]1C(C)(C)CCC[C@]21C [totarol]
[1]
  Inhibition of BsFtsZ GTPase activity with detergent: vanished
  Inhibition of BsFtsZ GTPase activity: reproduce the IC50
  Inhibition of BsFtsZ GTPase activity at increasing FtsZ concentrations: decreased nearly to the point of having no effect
[2]
  Inhibition of EcFtsZ GTPase activity with detergent: vanished
  Inhibition of EcFtsZ GTPase activity at increasing FtsZ concentrations: decreased nearly to the point of having no effect
[2]; absence of Triton X-100
  Inhibition of EcFtsZ GTPase activity: reproduce the IC50
[5]; 0.01% Triton X-100
  Dnm1 GTPase activity on addition of detergent: completely restored
[5]; micromolar concentrations, no detergent
  Effect on Dnm1 GTPase activity: significant reduction

## NC(=O)c1c(F)ccc(OCc2nc3cc(Cl)cnc3s2)c1F [PC190723]
[6]
  MIC: 1 µM (≈ 0.356 µg/mL)
[1]; concentrations up to 100 μM
  Inhibition of BsFtsZ, enzyme-coupled assay: no inhibition
[7]
  Inhibition of SaFtsZ GTPase activity: no inhibition
[7]; basal activity ~0.5 GTP/FtsZ/min
  Change of SaFtsZ GTPase activity: dose-dependent and reproducible increase in activity
[8]
  Inhibition of BsFtsZ, malachite green assay: no inhibition

## C[n+]1cc2c3c(ccc2c2ccc4cc5c(cc4c21)OCO5)OCO3 [sanguinarine]
[4]
  Inhibition of tubulin assembly: inhibit tubulin assembly

## O=C1CC(c2ccc(O)cc2)Oc2c(Cc3ccccc3O)c(O)c(Cc3ccccc3O)c(O)c21 (stereo not shown) [4′-hydroxydichamanetin]
[1]
  Inhibition of BsFtsZ GTPase activity: exhibited the published activity
[2]
  Inhibition of EcFtsZ GTPase activity: exhibited the published activity

## COc1nc2c(=O)[nH]c(N)nc2n1[C@@H]1O[C@H](COP(=O)(O)OP(=O)(O)OP(=O)(O)O)[C@@H](O)[C@H]1O [8-methoxy GTP]
[3]
  Concentration at which the GTPase activity of FtsZ is inhibited: 15 µM

## COC(=O)CC1Cc2cc3cc(OC)c(-c4c(OC)cc5cc6c(c(O)c5c4O)C(=O)OC(CC(=O)OC)C6)c(O)c3c(O)c2C(=O)O1 (stereo not shown) [Viriditoxin, viriditoxin]
[9]
  Inhibition of FtsZ GTPase under Merck conditions: no inhibition
[1]; [11]
  Inhibition of B. subtilis FtsZ: no inhibition
[2]; [11]
  Inhibition of E. coli FtsZ: no inhibition
[3]; read-out: Reported IC50 (FtsZ)
  IC50: 10 µM
[10]
  Chemical stability: chemically unstable

## Zantrin Z3
[1]
  Inhibition of BsFtsZ GTPase activity with detergent: maintained
  Inhibition of BsFtsZ GTPase activity at increasing FtsZ concentrations: maintained
[2]
  Inhibition of EcFtsZ GTPase activity with detergent: maintained
  Inhibition of EcFtsZ GTPase activity at increasing FtsZ concentrations: maintained
[2]; read-out: IC50 for inhibition of EcFtsZ GTPase activity, no Triton X-100
  IC50: 20 µM
